From ChEMBL document CHEMBL1773052, “3-Trifluoromethylquinoxaline N,N'-dioxides as anti-trypanosomatid agents. Identification of optimal anti-T. cruzi agents and mechanism of action studies” (J Med Chem, 2011) come the findings set out here.

Activity calls are given as the source filed them. The calls are words filed in the database; no cut-off is given here.

The subject of series [1] is Trypanosoma cruzi. As to the kind of experiment: Antitrypanosomal activity against Trypanosoma cruzi CL Brener clone infected in Swiss albino mouse assessed as increase of mouse survival days at 50 mg/kg/day, po relative to control. The series is classed as functional.
The subject of series [2] is Trypanosoma cruzi. As to the kind of experiment: Antitrypanosomal activity against Trypanosoma cruzi Y infected in Swiss albino mouse assessed as increase of mouse survival days at 50 mg/kg/day, po relative to control. The series is classed as functional.
Series [3] concerns Trypanosoma cruzi. As to the kind of experiment: Antitrypanosomal activity against Trypanosoma cruzi CL Brener clone infected in BALB/c mouse assessed as increase of mouse survival days at 50 mg/kg/day, po relative to control. Format: functional.
Series [4] concerns Trypanosoma cruzi. As to the kind of experiment: Antitrypanosomal activity against Trypanosoma cruzi Y infected in Swiss albino mouse assessed as reduction of microbial antibody level at 50 mg/kg/day, po by Wilconxon test. The series is classed as functional, organism-based. The method, boiled down:
(§1)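 Male BALB/c or Swiss albino mice, 30 days old, SPF, infected ip with 10³ blood trypomastigotes (CL Brener or Y). Oral dosing in PBS for 10 days. Controls: 10 mice on PBS; treated groups of 8. Tail-vein parasitemia weekly for 60 days, mortality recorded. Anti-T. cruzi antibodies measured by ELISA, run twice, at 30 and 60 or 90 days post-infection.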

The subject of series [5] is Trypanosoma cruzi. As to the kind of experiment: Antitrypanosomal activity against Trypanosoma cruzi CL Brener clone infected in BALB/c mouse assessed as reduction of microbial antibody level at 50 mg/kg/day, po after 90 days by Wilconxon test. The series is classed as functional, organism-based. The method, boiled down: as §1
Series [6] deals with Trypanosoma cruzi. As to the kind of experiment: Antitrypanosomal activity against Trypanosoma cruzi Tulahuen 2 epimastigotes assessed as growth inhibition at 25 uM after 5 days relative to control. The following applies: Tulahuen 2, 120 h, read-out: GI. Format: functional. The method, boiled down: (§2)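 Epimastigotes grown axenically at 28 °C in BHI-tryptose + 5% FBS; a 10-day stationary culture was inoculated to 1 × 10⁶ cells/mL. Drug added from DMSO stock, final DMSO ≤0.4%, vehicle control. A600 read daily. PGI on day 5 corrects for day-0 absorbance, relative to control. […] Three independent experiments.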

Series [7] relates to Trypanosoma cruzi. As to the kind of experiment: Antitrypanosomal activity against Trypanosoma cruzi Tulahuen 2 epimastigotes assessed as growth inhibition after 5 days. The series is classed as functional. The following applies: Tulahuen 2, 120 h, read-out: ID50. The method, boiled down:
as §2

For series [8], the system named is Trypanosoma cruzi. As to the kind of experiment: Antitrypanosomal activity against Trypanosoma cruzi CL Brener clone epimastigotes assessed as cell death at 25 uM after 2 days by MTT assay relative to control. The series is classed as functional. The method, boiled down:
(§3)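 Epimastigotes of each strain taken in exponential growth in BHI-tryptose with 5% FBS, 1 mL per well. Compounds added from DMSO and kept 2 days at 28 °C. Cells washed twice and resuspended in PBS-glucose (5.5 mM), then given 0.4 mg/mL MTT for 4 h at 28 °C. Lysis in SDS-isopropanol, OD read. Triplicate wells, six growth controls. PCyt taken against control, corrected for medium-only wells.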
On the technique in general: Tetrazolium assays rely on reduction of a dye to a coloured formazan, in cell work by metabolically active cells.

Series [9] relates to Trypanosoma cruzi. As to the kind of experiment: Antitrypanosomal activity against Trypanosoma cruzi CL Brener clone epimastigotes assessed as cell death after 2 days by MTT assay. The series is classed as functional. The following applies: 48 h, read-out: ID50 (the source's name). The method, boiled down: (§4)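 Parasites in exponential growth, in BHI-tryptose + 5% FBS for T. cruzi or RPMI + 5% FBS for L. braziliensis, 28 °C, 24-well plates. Compounds in DMSO; miltefosine in ethanol. 2-day exposure, two PBS-glucose (5.5 mM) washes, then MTT 0.4 mg/mL for 4 h at 28 °C. SDS-isopropanol lysis, OD read. Triplicates, six growth controls.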

Series [10] deals with Trypanosoma cruzi. As to the kind of experiment: Antitrypanosomal activity against Trypanosoma cruzi Y epimastigotes assessed as cell death at 25 uM after 2 days by MTT assay relative to control. Format: functional. The method, boiled down:
as §3

For series [11], the system named is Trypanosoma cruzi. As to the kind of experiment: Antitrypanosomal activity against Trypanosoma cruzi Y epimastigotes assessed as cell death after 2 days by MTT assay. The series is classed as functional. The following applies: 48 h, read-out: ID50 (the source's name). The method, boiled down: as §4
The test system of series [12] is Trypanosoma cruzi. As to the kind of experiment: Antitrypanosomal activity against Trypanosoma cruzi Colombiana epimastigotes assessed as cell death at 25 uM after 2 days by MTT assay relative to control. The series is classed as functional. The method, boiled down:
as §3

Series [13] concerns Trypanosoma cruzi. As to the kind of experiment: Antitrypanosomal activity against Trypanosoma cruzi Colombiana epimastigotes assessed as cell death after 2 days by MTT assay. The series is classed as functional. The following applies: 48 h, read-out: ID50 (the source's name). The method, boiled down: as §4
The test system of series [14] is Leishmania braziliensis. As to the kind of experiment: Antileishmanial activity against Leishmania braziliensis MHOM/BR/00/LTB300 promastigotes assessed as cell death after 2 days by MTT assay. The series is classed as functional. The following applies: MHOM/BR/00/LTB300, 48 h, read-out: ID50 (the source's name). The method, boiled down: as §4
In series [15] the test system is Trypanosoma cruzi. As to the kind of experiment: Inhibition of mitochondrial dehydrogenase activity in Trypanosoma cruzi Y epimastigotes at 20 uM up to 120 mins by MTT assay. The method, boiled down:
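Y-strain epimastigotes, 10⁶ per well in 500 μL medium, treated with 20 μM compound at 28 °C, untreated wells as time-matched controls. At each time point cells counted, then MTT (50 μL of 5 mg/mL in PBS) added for 4 h. Stopped with acidic isopropanol, A570 read. Activity given as percent of untreated control.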

Series [16] relates to Trypanosoma cruzi. As to the kind of experiment: Inhibition of mitochondrial dehydrogenase activity in Trypanosoma cruzi Y epimastigotes assessed as reduction of acetate excretion at 5 uM […] by NMR analysis. The method, boiled down:
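Y-strain epimastigotes treated 2 days with 5 μM compound, 5 mL then centrifuged at 1500g for 10 min at 4 °C. Parasite-free supernatant stored at −20 °C. Before NMR, 0.3 mL supernatant mixed with 0.1 mL DMF (10 mM, internal standard) and 0.1 mL D₂O. Excreted metabolites compared with parasite-free medium control, expressed relative to DMF. Three experiments.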

Series [17] has as its system Trypanosoma cruzi. As to the kind of experiment: Inhibition of mitochondrial dehydrogenase activity in Trypanosoma cruzi Y epimastigotes assessed as reduction of succinate excretion […] by NMR analysis.
The nature of series [18]: Selectivity index, ratio of ID50 for mouse J774 cells to ID50 for Trypanosoma cruzi Tulahuen 2 epimastigotes. The series is classed as toxicity, cell-based. The following applies: J774 cells versus Trypanosoma cruzi Tulahuen 2 epimastigotes, read-out: Selectivity Index.
The test system of series [19] is Trypanosoma cruzi. As to the kind of experiment: Antitrypanosomal activity against Trypanosoma cruzi CL Brener clone trypomastigotes in parasite infected BALB/c mouse blood assessed as parasite lysis at 250 ug/ml after 24 hrs relative to control. The series is classed as functional. The method, boiled down: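 Blood from BALB/c mice 7 days post-infection, taken by cardiac puncture into 3.8% sodium citrate (7:3). Compounds dissolved in DMSO, diluted in PBS to 100 or 250 μg/mL. 10 μL mixed with 100 μL infected blood (~10⁶ parasites/mL), in triplicate. Shaken 10 min at RT, held 4 °C for 24 h. Parasites counted by microscopy; gentian violet 250 μg/mL as standard.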

A short description of series [20]: Cytotoxicity against mouse J774 cells. The series is classed as cell-based. The following applies: read-out: ID50 (the source's name).
Series [21] relates to Salmonella typhimurium. As to the kind of experiment: Mutagenic activity in Salmonella Typhimurium TA98 assessed as number of revertants at 0.05 to 4 ug/plate by Ames test in absence of S9 fraction. The series is classed as toxicity, organism-based. The following applies: salmonella enterica subsp. enterica serovar typhimurium. The method, boiled down:
(§5)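 Direct plate incubation with S. typhimurium TA98 on minimal glucose agar. Toxicity to the strain tested first; doses run in triplicate from DMSO solutions, DMSO as negative control. Metabolic activation with 500 μL Aroclor-treated mouse liver S9. Positive controls: 4-nitro-o-phenylenediamine 20.0 μg/plate without S9; 2-aminofluorene 10.0 μg/plate with S9. Revertants counted manually; mutagenic if ≥2-fold the negative control at two consecutive doses.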
A general note: The Ames test detects mutagens through reverse mutation in bacteria.

Series [22] deals with Salmonella typhimurium. As to the kind of experiment: Mutagenic activity in Salmonella Typhimurium TA98 assessed as number of revertants at 0.05 to 4 ug/plate by Ames test in presence of S9 fraction. The series is classed as toxicity, organism-based. The following applies: salmonella enterica subsp. enterica serovar typhimurium. The method, boiled down:
as §5

The test system of series [23] is Trypanosoma cruzi. As to the kind of experiment: Antitrypanosomal activity against Trypanosoma cruzi Y infected in Swiss albino mouse assessed as increase of mouse survival days at 10 mg/kg/day, po relative to control. The series is classed as functional.
In series [24] the test system is Trypanosoma cruzi. As to the kind of experiment: Antitrypanosomal activity against Trypanosoma cruzi CL Brener clone infected in BALB/c mouse assessed as increase of mouse survival days at 10 mg/kg/day, po relative to control. Format: functional.
Series [25] has as its system Trypanosoma cruzi. As to the kind of experiment: Antitrypanosomal activity against Trypanosoma cruzi CL Brener clone infected in BALB/c mouse assessed as reduction of microbial antibody level at 10 mg/kg/day, po after 30 days by Wilconxon test. Format: functional, organism-based. The method, boiled down:
as §1

Series [26] relates to Trypanosoma cruzi. As to the kind of experiment: Antitrypanosomal activity against Trypanosoma cruzi CL Brener clone infected in BALB/c mouse assessed as reduction of microbial antibody level at 10 mg/kg/day, po after 90 days by Wilconxon test. Format: functional, organism-based. The method, boiled down: as §1
Series [27] deals with Trypanosoma cruzi. As to the kind of experiment: Antitrypanosomal activity against Trypanosoma cruzi Y infected in Swiss albino mouse assessed as reduction of parasitemia level at 10 mg/kg/day, po by ELISA. The series is classed as functional, organism-based. The method, boiled down:
as §1

Series [28] deals with Trypanosoma cruzi. As to the kind of experiment: Antitrypanosomal activity against Trypanosoma cruzi CL Brener clone infected in BALB/c mouse assessed as reduction of parasitemia level at 10 mg/kg/day, po by ELISA. Format: functional, organism-based. The method, boiled down: as §1

Take `O=C(Cn1ccnc1[N+](=O)[O-])NCc1ccccc1` [BENZNIDAZOLE]: the survival at 50 mg/kg/day was determined as 100% in series [1], 87.5% in series [2] and 75% in series [3]. In addition, the outcome in [4] was Active. Besides, the result in [5] was inactive.
In the case of `Cc1c(Sc2ccccc2)[n+]([O-])c2cc(Cl)c(Cl)cc2[n+]1[O-]`, in series [6], the inhibition of growth at 25 µM worked out at 93%. The IC50 in series [7] is 6.5 µM; in series [9], under 1 µM; in [11] it was 2.9 µM; in series [13] it was 1700 nM; in series [14] it was 1400 nM. Also, the results for the Activity in [8], in series [10] and in series [12] were 98%, 100% and 100%, respectively. The inhibition result in series [15], in series [16] and in series [17] was “Active” throughout.
Regarding `CC1CS(=O)(=O)CCN1/N=C/c1ccc([N+](=O)[O-])o1` (stereo not drawn) [NIFURTIMOX], the inhibition of growth at 25 µM in series [6] came to 100%. Further, the IC50 stood at 7.7 µM in series [7], 4.9 µM in series [9], 9.7 µM in [11] and 3400 nM in [13]. For the same molecule, in [18], the selectivity ratio is 41. Moreover, the inhibition entry in [15] is “inactive”.
As to `CC(=O)c1c(C(F)(F)F)[n+]([O-])c2cc(F)c(F)cc2[n+]1[O-]`, the inhibition of growth at 25 µM in series [6] stood at 100%. Also, the IC50 in series [7] worked out at 0.39 µM. The Activity in series [19] is recorded as 80%; in series [21], “Toxic”; in series [22] it was “Toxic”. Further, in [20], the CC50 stood at 10.6 µM. Besides, in [18], the selectivity ratio came out at 27.2. The inhibition result in series [15] was “Active”. The survival at 10 mg/kg/day worked out at 62.5% in [23] and 100% in series [24]. Besides, the outcome in series [25], in series [26] and in series [28] was Active. In series [27], the outcome was inactive.
